Experiments:
[1] = target: Translocator protein (Mus musculus) (UniProt P50637); test: Inhibition of TSPO in mouse HT22 cells assessed as protection against amyloid beta (1 to 42)-induced mitochondrial membrane potential loss by measuring recovery of mitochondrial membrane potential at 5 uM preincubated for 10 mins followed by amyloid beta (1 to 42) addition measured every 1 hr for 3 hrs by JC1 staining based fluorescence assay relative to control; format: cell-based; set-up: scale not given: the % may be the effect or the level left; details: HT-22
How it was run: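 HT22 cells at 30,000 per well were loaded with 7.5 µM JC-1 in phenol red-free Opti-MEM for 1 h 15 min at 37 °C, then washed. Cells were treated with compound (5 µM) and Aβ1-42 (5 µM); vehicle wells received DMSO. Green (485/535) and red (560/595) fluorescence were read hourly for 3 h. Recovery was normalised between Aβ-damaged (0%) and normal (100%) ratio.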

[2] = Cytotoxicity against mouse HT22 cells assessed as cell viability at 5 uM after 24 hrs by MTT assay relative to control; format: toxicity, HT-22; details: read-out: Activity
How it was run: (§1)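 MTT was added for 2 h, then solubilising solution (10% Triton X-100 in isopropanol with 0.1 M HCl) for 2 h more. Absorbance read at 560 nm; % inhibition normalised to vehicle, and viability taken from compound-only wells.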

[3] = target: Translocator protein (Mus musculus) (UniProt P50637); test: Inhibition of TSPO in mouse HT22 cells assessed as protection against amyloid beta (1 to 42)-induced mitochondrial membrane potential loss by measuring recovery of ATP production at 5 uM preincubated for 10 mins followed by amyloid beta (1 to 42) addition measured after 7 hrs by luciferase reporter gene assay relative to control; format: cell-based; set-up: scale not given: the % may be the effect or the level left; details: HT-22
How it was run: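 HT22 cells at 7000 per well were given compound (5 µM) for 10 min at 37 °C, then Aβ1-42 (5 µM) or DMSO vehicle, and incubated 7 h. Cells were washed, lysed in 1% Triton X-100, and protein-equalised by BCA. ATP was measured by luciferin/luciferase luminescence and normalised to vehicle.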

[4] = target: Translocator protein (Mus musculus) (UniProt P50637); test: Inhibition of TSPO in mouse HT22 cells assessed as inhibition of amyloid beta (1 to 42)-induced ROS generation at 5 uM after 6 hrs by DCFDA staining based fluorescence assay relative to control; format: cell-based; details: HT-22
[5] = target: Translocator protein (Mus musculus) (UniProt P50637); test: Inhibition of TSPO in mouse HT22 cells assessed as inhibition of amyloid beta (1 to 42)-induced toxicity at 5 uM after 24 hrs by MTT assay relative to control; format: cell-based; details: HT-22
How it was run: as §1, with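 “HT22 cells at 5000 per well were treated with compound (5 µM), with or without Aβ1-42 (5 µM), for 24 h at 37 °C. MTT” for “MTT”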

Chain of Translocator protein (Mus musculus) (P50637 whole entry, looked up): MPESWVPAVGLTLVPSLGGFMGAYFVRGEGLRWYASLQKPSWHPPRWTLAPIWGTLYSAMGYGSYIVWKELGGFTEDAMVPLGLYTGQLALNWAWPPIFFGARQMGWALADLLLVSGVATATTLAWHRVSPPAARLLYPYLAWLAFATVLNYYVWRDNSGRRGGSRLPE

| Activity [1] [%] | Structure (SMILES) | further results |
| --- | --- | --- |
| 38 | CCN(CC)CCCNC(=O)c1ccc(Cn2c(SCc3ccc(F)cc3)nc3ncccc32)cc1 | – |
| 68 | Cc1ccc(C(C)C)cc1NC(=O)Cc1nc2ccccc2n1Cc1ccc(C(=O)NCCCN(C)C)cc1 | viability at 24 h, 5 µM [2]: 97%; Activity [3]: 14% |
| 30 | Cc1c(Cl)cccc1NC(=O)Cn1c(SCc2ccccc2F)nc2ccncc21 | – |
| 23 | CCCSCCNC(=O)c1ccc(Cn2c(SCc3ccccc3)nc3ncccc32)cc1 | – |
| 24 | Cc1ccc(C(C)C)cc1NC(=O)Cn1c(Cc2ccccc2)nc2ccccc21 | – |
| 34 | COc1ccc(CC(=O)Cn2c(SCc3ccc(F)cc3)nc3ccncc32)c(OC)c1 | – |
| 42 | CC(C)(C)c1cc(NC(=O)Cn2c(Cc3ccc(Cl)c(Cl)c3)nc3ccccc32)cc(C(C)(C)C)c1 | – |
| 25 | CCC1CCCCN1C(=O)Cn1c(SCc2cccc(C(F)(F)F)c2)nc2ncccc21 (stereo unspecified) | – |
| 91 | Cc1ccc(C(C)C)cc1NC(=O)Cn1c(-c2cc(Cl)ccc2Cl)nc2ccccc21 | viability at 24 h, 5 µM [2]: 93%; Activity [3]: 0% |
| 18 | O=C(Cn1c(-c2cc(Cl)ccc2Cl)nc2ccc(Cl)cc21)Nc1cc(Cl)cc(Cl)c1 | – |
| 89 | O=C(NCCN1CCCCC1)c1ccc(Cn2c(Cc3c(Cl)cccc3Cl)nc3ccccc32)cc1 | viability at 24 h, 5 µM [2]: 87%; Activity [3]: 4% |
| 80 | Cc1ccc(C(C)C)cc1NC(=O)Cc1nc2ccccc2n1Cc1ccc(C(=O)NCCCN2CCCCC2)cc1 | viability at 24 h, 5 µM [2]: 100%; Activity [3]: 23% |
| 46 | O=C(NCCCc1cccs1)c1ccc(Cn2c(SCc3ccc(F)cc3)nc3ncccc32)cc1 | – |
| 63 | Cc1ccc(C(C)C)cc1NC(=O)Cn1c(-c2ccccc2)nc2ccccc21 | viability at 24 h, 5 µM [2]: 67%; Activity [3]: 19% |
| 57 | Cc1ccc(C(C)C)cc1NC(=O)Cn1c(Cc2ccc(Cl)c(Cl)c2)nc2ccccc21 | – |
| 27 | COc1ccc(NC(=O)Cn2c(SCc3ccc(C)cc3)nc3ccncc32)c(OC)c1OC | – |
| 57 | CCCN(CCC)C(=O)Cn1c(SCc2ccc(F)cc2)nc2ccccc21 | Activity [3]: 20% |
| 0 | COc1ccc(OC)c(-c2nc3ccccc3n2CC(=O)Nc2cc(Oc3ccc(-c4ccccc4)cc3)ccc2F)c1 | – |
| -7 | O=C(Cn1c(SCc2ccc(F)cc2)nc2ncccc21)Nc1ccc2c(c1)OCO2 | – |
| 41 | COc1ccc(OC)c(-c2nc3ccccc3n2CC(=O)Nc2cc(C(C)C)ccc2C)c1 | – |
| 76 | O=C(NCCCN1CCOCC1)c1ccc(Cn2c(Cc3c(Cl)cccc3Cl)nc3ccccc32)cc1 | viability at 24 h, 5 µM [2]: 98%; Activity [3]: 1% |
| 52 | O=C(NCCCc1ccco1)c1ccc(Cn2c(SCc3ccc(F)cc3)nc3ncccc32)cc1 | – |

Further lines, the compound ahead of its results:

| Structure (SMILES) | Activity [1] [%] | further results |
| --- | --- | --- |
| Cc1cccc(C(C)(C)C)c1NC(=O)Cn1c(Cc2ccccc2)nc2ccccc21 | 38 | – |
| CN1CCN(CCCNC(=O)c2ccc(Cn3c(Cc4c(Cl)cccc4Cl)nc4ccccc43)cc2)CC1 | 86 | – |
| Cc1ccc(C(C)C)c(OC[C@H](O)Cn2c(Cc3ccccc3)nc3ccccc32)c1 | 53 | – |
| O=C(NCCCN1CCCC1)c1ccc(Cn2c(Cc3c(Cl)cccc3Cl)nc3ccccc32)cc1 | 79 | viability at 24 h, 5 µM [2]: 100 to 101%; inhibition [4]: 15%; inhibition [5]: 12%; Activity [3]: 31% |
| CN(C)C(=O)c1ccc(Cn2c(Cc3c(Cl)cccc3Cl)nc3ccccc32)cc1 | 73 | – |
| COc1ccc(OC)c(Cc2nc3ccccc3n2CC(=O)Nc2cc(Cl)cc(Cl)c2)c1 | 68 | viability at 24 h, 5 µM [2]: 81 to 82%; inhibition [4]: 0%; inhibition [5]: 12%; Activity [3]: 94% |
| O=C(CCn1c(-c2ccc(Cl)cc2)nc2ccccc21)Nc1ccccc1F | 65 | – |
| Cc1ccc(Cn2c(SCc3ccc(F)cc3)nc3ncccc32)cc1 | 15 | – |
| CCCSCCCNC(=O)c1ccc(CSc2nc3ncccc3n2Cc2cccc(C)c2)cc1 | 58 | – |
| COc1ccc(OC)c(Cc2nc3ccccc3n2CC(=O)Nc2cc(C(C)C)ccc2C)c1 | 81 | viability at 24 h, 5 µM [2]: 96%; Activity [3]: 0% |
| O=C(NCCN1CCOCC1)c1ccc(Cn2c(SCc3ccc(F)cc3)nc3ncccc32)cc1 | 47 | – |
| O=C(c1ccc(CSc2nc3ncccc3n2Cc2ccc(F)cc2)cc1)N1CCCCC1 | 37 | – |
| O=C(Cn1c(-c2cc(Cl)ccc2Cl)nc2ccccc21)Nc1cc(Cl)cc(Cl)c1 | 91 | viability at 24 h, 5 µM [2]: 107%; Activity [3]: 0% |
| CCCN(CCC)C(=O)Cn1c(SCc2cccc(Cl)c2)nc2ccncc21 | 34 | – |
| CCN1CCCC1CNC(=O)c1ccc(Cn2c(CC(=O)Nc3cc(C(C)C)ccc3C)nc3ccccc32)cc1 (stereo unspecified) | 68 | – |
| C=CCN(C(=O)Cn1c(SCc2ccc(F)cc2)nc2ccncc21)c1ccccc1 | -1 | – |
| Cc1ccc(C(C)C)cc1NC(=O)Cn1c(-c2cc(Cl)ccc2Cl)nc2cc(Cl)ccc21 | 60 | viability at 24 h, 5 µM [2]: 78%; Activity [3]: 3% |
| Cc1cccc(C(C)(C)C)c1NC(=O)Cn1c(-c2cc(Cl)ccc2Cl)nc2ccccc21 | 41 | – |
| COc1ccc(NC(=O)Cn2c(SCc3cc(C)ccc3C)nc3ccncc32)c(OC)c1OC | 43 | – |
| O=C(NCCN1CCCCC1)c1ccc(Cn2c(SCc3ccc(F)cc3)nc3ncccc32)cc1 | 45 | – |
| CC(C)(C)c1cc(NC(=O)Cn2c(Cc3ccccc3)nc3ccccc32)cc(C(C)(C)C)c1 | 29 | – |
| CN1CCC(NC(=O)c2ccc(Cn3c(Cc4c(Cl)cccc4Cl)nc4ccccc43)cc2)CC1 | 81 | viability at 24 h, 5 µM [2]: 94%; Activity [3]: 8% |
| Cc1cccc(C(C)(C)C)c1NC(=O)Cn1c(-c2ccccc2)nc2ccccc21 | 65 | viability at 24 h, 5 µM [2]: 65 to 95%; inhibition [4]: 0%; inhibition [5]: 16%; Activity [3]: 55% |
| O=C(Cn1c(-c2cc(Cl)ccc2Cl)nc2cc(Cl)ccc21)Nc1cc(Cl)cc(Cl)c1 | 77 | – |
| O=C(Cn1c(-c2ccccc2)nc2ccccc21)Nc1cc(Cl)cc(Cl)c1 | 69 | – |
| CC(C)(C)c1cc(NC(=O)Cn2c(-c3ccccc3)nc3ccccc32)cc(C(C)(C)C)c1 | 86 | viability at 24 h, 5 µM [2]: 71%; Activity [3]: 4% |
| CC[C@@H](C(=O)Nc1ccccc1OC)n1c(SCc2ccc(C)cc2)nc2ccncc21 | 43 | – |
| CCN1CCCC1CNC(=O)c1ccc(Cn2c(SCc3ccc(F)cc3)nc3ncccc32)cc1 (stereo unspecified) | 61 | – |
| O=C(Cn1c(Cc2ccccc2)nc2ccccc21)Nc1cc(Oc2ccc(-c3ccccc3)cc2)ccc1F | 0 | – |

Reference: ChEMBL document CHEMBL3877298, “Discovery of benzimidazole derivatives as modulators of mitochondrial function: A potential treatment for Alzheimer's disease” (Eur J Med Chem, 2017)
